Shown are actives, neighbours in structure and some others; about 2.3% of the full set was active somewhere.
MEKK3 PB1 HTS: modulators of MEKK3-MEK5 PB1 binding, primary screen, biochemical, wildtype MEKK3, multiplex bead flow cytometry, Alexa488-MEK5; 290,000 tested, 1.4% active; binding response (% of control), % at 10 µM; bead-based flow cytometry, Alexa488-MEK5 binding to MEKK3; actives lie on both sides; 0 = blocked by unlabeled MEK5, 100 = vehicle;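 active = binding response more than 3 SD above or below the average of its plate-row segment, actives on both sides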;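 also: Alexa488 bead fluorescence after subtracting the streptavidin-only scavenger bead signal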
MEKK2 WT-MEK5: modulators of MEK5 binding to wildtype MEKK2, primary screen, biochemical, multiplex bead flow cytometry, Alexa488-MEK5; Mitogen-activated protein kinase kinase kinase 2 (Homo sapiens), Q9Y2U5; Alexa488-MEK5 binding to MEKK2 WT; actives lie on both sides; binding response (% of control), % at 10 µM; 290,000 tested, 1.1% active; AID 1531, 2009; in the data active = binding response below about 67% or above about 130%
ABCB1 inh: ABCB1 efflux pump inhibitors, primary screen, cell-based, multiplex, flow cytometry, ABCG2 counter-screen. CCRF-Adr cells, JC-1 efflux. ATP-dependent translocase ABCB1 (Homo sapiens), P08183. inhibition, % at 6.6 µM. 190,000 tested, 0.067% active; in the data active = inhibition above about 40%;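 also: 0% = vehicle and 100% = reference inhibitor; higher value means more JC-1 retained so stronger ABCB1 efflux block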
Target sequence (P08183 whole entry, looked up): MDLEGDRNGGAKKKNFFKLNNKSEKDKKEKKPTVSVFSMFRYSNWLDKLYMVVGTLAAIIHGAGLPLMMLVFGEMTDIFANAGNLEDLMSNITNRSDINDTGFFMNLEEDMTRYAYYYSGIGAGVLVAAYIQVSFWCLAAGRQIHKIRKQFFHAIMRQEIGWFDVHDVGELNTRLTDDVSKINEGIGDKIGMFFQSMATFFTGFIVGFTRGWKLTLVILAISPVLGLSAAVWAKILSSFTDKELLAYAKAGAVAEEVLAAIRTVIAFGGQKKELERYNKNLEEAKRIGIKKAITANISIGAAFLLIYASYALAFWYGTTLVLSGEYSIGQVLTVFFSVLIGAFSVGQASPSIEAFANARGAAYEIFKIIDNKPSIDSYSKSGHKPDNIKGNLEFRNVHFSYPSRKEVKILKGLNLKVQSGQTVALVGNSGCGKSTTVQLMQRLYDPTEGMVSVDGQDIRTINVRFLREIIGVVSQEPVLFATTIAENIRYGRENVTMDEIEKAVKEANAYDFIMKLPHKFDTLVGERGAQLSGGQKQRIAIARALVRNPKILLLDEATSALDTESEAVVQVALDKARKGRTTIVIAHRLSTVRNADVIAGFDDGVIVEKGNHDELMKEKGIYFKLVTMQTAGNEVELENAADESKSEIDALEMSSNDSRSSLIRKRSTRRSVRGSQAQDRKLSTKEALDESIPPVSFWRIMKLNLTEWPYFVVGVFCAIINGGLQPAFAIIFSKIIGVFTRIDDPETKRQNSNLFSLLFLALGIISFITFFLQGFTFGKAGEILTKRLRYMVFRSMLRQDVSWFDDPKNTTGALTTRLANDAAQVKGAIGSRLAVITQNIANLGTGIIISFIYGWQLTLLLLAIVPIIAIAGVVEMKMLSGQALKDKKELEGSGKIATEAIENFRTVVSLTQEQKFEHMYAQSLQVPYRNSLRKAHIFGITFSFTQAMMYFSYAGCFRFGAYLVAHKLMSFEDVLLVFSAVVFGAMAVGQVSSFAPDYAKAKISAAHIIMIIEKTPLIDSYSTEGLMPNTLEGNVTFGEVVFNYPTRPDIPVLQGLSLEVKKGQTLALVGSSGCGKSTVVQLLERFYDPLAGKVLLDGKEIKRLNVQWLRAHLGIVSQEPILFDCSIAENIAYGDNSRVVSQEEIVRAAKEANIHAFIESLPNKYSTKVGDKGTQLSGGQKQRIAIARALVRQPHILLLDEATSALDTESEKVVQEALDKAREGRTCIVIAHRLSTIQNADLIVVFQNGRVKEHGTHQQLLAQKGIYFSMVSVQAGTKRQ
MEKK2mut PB1 HTS: MEK5 binding signal on mutant MEKK2 PB1, primary screen, biochemical, multiplex bead flow cytometry, Alexa488-MEK5 | Alexa488-MEK5 binding to MEKK2 mutant | percent response, % at 10 µM | 290,000 tested, 0.35% active; in the data active = percent response above about 24%, passing the limit was not always enough
ABCG2 inh: ABCG2 efflux pump inhibitors, primary screen, multiplex with ABCB1, IgMXP3 cells, flow cytometry | 190,000 tested, 0.1% active | JC-1 efflux | inhibition, % at 6.6 µM | AID 1325, 2008;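 active = inhibition above 80%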;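 also: 0% = DMSO and 100% = nicardipine control wells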
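material = IgMXP3 (ABCG2) plus far-red-tagged CCRF-Adr (ABCB1) cells | amount = 3 million cells/mL, equal mix of both lines | also added = JC-1 transporter substrate | dosing = one concentration, 6.6 µM final | schedule = 10 min at 25 °C | measured by = flow cytometric JC-1 green MFI at 530 nm | read-out basis = percent efflux inhibition, scaled nicardipine 100% to DMSO 0%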
MEKK2wt confirm: modulators of MEK5 binding to wildtype MEKK2, confirmation, biochemical, single concentration, multiplex bead flow cytometry; shares compounds with MEKK3 PB1 HTS; 5,900 tested, 2.4% active; Alexa488-MEK5 binding to MEKK2 WT; actives lie on both sides; binding response (% of control), % at 10 µM; in the data active = binding response below about 16% or above about 210%; inactive = in between
MEKK2mut-MEK5: mutant MEKK2 PB1-MEK5 binding signal retest – biochemical, single concentration, multiplex bead flow cytometry, confirmation | 5,900 tested, 2% active | Alexa488-MEK5 binding to MEKK2 mutant | shares compounds with MEKK3 PB1 HTS | AID 1893, 2009 | percent response, % at 10 µM; in the data active = percent response mostly above about 71%, no sharp cut-off; inactive = mostly below about 38%;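 also: higher means compound restores mutant binding toward wildtype level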
MEKK3 confirm: MEKK3 wild-type PB1 binding to MEK5, inhibitors, confirmation, biochemical, bead multiplex flow cytometry, single concentration, wildtype; shares compounds with MEKK3 PB1 HTS; 5,900 tested, 1.8% active; AID 1894, 2009; binding response (% of control), % at 10 µM; Alexa488-MEK5 binding to MEKK3; active compounds read low;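 active = binding response below 72% of control, or above a set upper limit, though filed actives all read lower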;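 also: 100% = DMSO only wells and 0% = binding blocked by excess unlabeled MEK5; lower values mean stronger disruption of MEK5 binding to MEKK3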
* hit, by the source's call; / = not tested or not shown; [ ] = dose if it differs, or a comment.

SMILES | MEKK3 PB1 HTS | MEKK2 WT-MEK5 | ABCB1 inh | MEKK2mut PB1 HTS | ABCG2 inh | MEKK2wt confirm | MEKK2mut-MEK5 | MEKK3 confirm
COc1ccc(C)cc1S(=O)(=O)N1CCCCCC1 | 129* | 112 | / | 26 | / | 99 | 6 | 102
c1ccc(-c2cn3nc(-c4ccccc4)c(-c4ccccc4)nc3n2)cc1 | 107 | 63*[inhibitor] | 1 | -5 | 2 | 61 | -20 | 93
COc1ccc(C)cc1Nc1n[n+](-c2ccccc2)c(-c2ccc(SC)cc2)s1 | 105 | 128 | / | 29* | / | 121 | 9 | 101
Cc1cnc(C(=O)Nc2nnc(C)s2)cn1 | 105 | 107 | 0 | 3 | 4 | / | / | /
COc1ccc(CCNC(=O)C(=O)NCC2OCCN2S(=O)(=O)c2ccc3c(c2)OCCO3)cc1OC (configuration not stated) | 92 | 92 | / | -7 | / | / | / | /
COCCNC(=O)c1n[nH]c2ccccc12 | 70*[inhibitor] | 85 | 0 | -3 | 0 | 105 | -2 | 104
Cc1cccc(-n2[nH]c(C)c(C=Nc3ccc4[nH]c(=O)[nH]c4c3)c2=O)c1 | 129* | 107 | -1 | 0 | -6 | 123 | 11 | 104
CC(C)(C)c1ccc(C(O)CCCN2CCC(C(O)(c3ccccc3)c3ccccc3)CC2)cc1 (configuration not stated) | 84 | 212* | 0 | 24* | -1 | 142 | 33 | 107
CCCCNC(=S)Nc1ccc(Cl)cc1 | 105 | 97 | 0 | -1 | 8 | / | / | /
CCSc1nnc(-c2sc3nnc(-c4ccccc4)c(-c4ccccc4)c3c2N)o1 | 96 | 70*[inhibitor] | 1 | -14 | 2 | 76 | -18 | 96
CCC(=O)NC(=S)Nc1ccc(OC)cc1OC | 134* | 110 | -1 | 0 | 2 | 95 | 1 | 94
Cc1ccc(S(=O)(=O)N(C)/N=C/c2ccc(N(C)C)cc2)cc1 | 104 | 102 | / | 3 | / | / | / | /
Cc1c(NC(=O)C2CC(c3ccc(F)cc3)=NO2)c(=O)n(-c2ccccc2)n1C (configuration not stated) | 9.0*[inhibitor] | 17*[inhibitor] | 0 | -38 | -1 | 104 | 7 | 102
O=c1oc2ccccc2c(Nc2ccc3ncccc3c2)c1[N+](=O)[O-] | 147* | 109 | 1 | 1 | 15 | 97 | -3 | 99
Cc1nc(SCC(=O)c2ccc(F)cc2)c([N+](=O)[O-])[nH]1 | 102 | 104 | 1 | 4 | 7 | / | / | /
CCc1ccc(Nc2n[n+](-c3ccccc3)c(-c3ccc(SC)cc3)s2)cc1 | 108 | 195* | / | 35* | / | 180 | 53 | 108
COc1cc(/C=N\NC(=O)C(C)(C)O)ccc1OC/C=C/c1ccccc1 | 101 | 100 | / | 1 | / | / | / | /
CCc1ccc(NC(=O)CCC(=O)Nc2nnc(C(C)C)s2)cc1 | 101 | 101 | / | 3 | / | / | / | /
CCCN(C(=O)COC(=O)C12CCC(=O)N1c1ccccc1S2)c1c(N)n(Cc2ccccc2)c(=O)[nH]c1=O (configuration not stated) | 101 | 102 | / | 1 | / | / | / | /
O=C(O)c1ccc(N=Cc2c(O)ccc3ccccc23)cc1 | 100 | 100 | / | 1 | / | / | / | /
CC(=O)N1CCC(O)(c2ccc3c(c2)OCO3)CC1 | 105 | 106 | / | 2 | / | / | / | /
COc1ccc(C2C(C(=O)Nc3cc(C)on3)c3ccccc3C(=O)N2C)cc1 (configuration not stated) | 107 | 95 | 4 | 1 | 20 | / | / | /
O=C(c1cc(Cl)ccc1Cl)N1CCOCC1 | 0.0*[inhibitor] | -4.0*[inhibitor] | 0 | -21 | 1 | 106 | 13 | 102
COCCN1C(=S)N[C@@H](c2cccc(F)c2)C(C(=O)OC)=C1C | 104 | 147* | / | 37* | / | 144 | 47 | 104
CC(=O)Nc1nc(NC(=O)/C=C/c2ccccc2)n(-c2ccccc2)n1 | 140* | 105 | 0 | 2 | -3 | 104 | -3 | 104
SMILES | MEKK3 PB1 HTS | MEKK2 WT-MEK5 | ABCB1 inh | MEKK2mut PB1 HTS | ABCG2 inh | MEKK2wt confirm | MEKK2mut-MEK5 | MEKK3 confirm
O=C(Nc1cccc(S(=O)(=O)N2CCCCC2)c1)c1ccc2ncsc2c1 | 86 | 59*[inhibitor] | / | -10 | / | 107 | -2 | 102
CCOC(=O)c1c(C)[nH]c2cc(Br)c(O)cc12 | 2.0*[inhibitor] | 2.0*[inhibitor] | 0 | 5 | 0 | 102 | 4 | 106
CC1(c2ccc([N+](=O)[O-])cc2)Nc2ccccc2S1 (configuration not stated) | 105 | 100 | / | 0 | / | / | / | /
O=C(Nc1ccc(F)cc1)c1cccnc1NCCc1ccccc1 | 142* | 112 | 0 | 1 | 20 | 100 | -6 | 103
Cc1nn(C)cc1CNC(=O)c1cccc(F)c1 | 107 | 103 | 0 | 0 | 7 | / | / | /
NC(N)=N/N=C/c1ccc(OCc2ccccc2)cc1 | 67 | 162*[inhibitor] | 0 | 17 | 3 | 154 | 29 | 114
CC(=O)N=c1c(C#N)cc2c(=O)n3cccc(C)c3nc2n1CCCOC(C)C | 67 | 46*[inhibitor] | / | -27 | / | 101 | -7 | 98
CC(C)c1nc(C(=O)N2CCCC(N3CCN(c4cccc(Cl)c4)CC3)C2)cs1 (configuration not stated) | 107 | 110 | / | 12 | / | / | / | /
CCCN(CCC)C(=O)c1ccc2c(c1)N(CC)C(=O)c1ccccc1S2(=O)=O | 107 | 111 | / | 3 | / | / | / | /
O=C(COC(=O)C1C2CC3OC(=O)C1C3C2)Nc1ccc(Cl)cc1 (configuration not stated) | 101 | 94 | / | 0 | / | / | / | /
Cc1ccc(CSCC(=O)N2CCN(c3ccccc3)CC2)cc1 | 131* | 106 | 1 | 0 | 6 | 107 | -1 | 107
COc1cccc2c(=O)c(C/C=C(/C)Cl)c(C)[nH]c12 | 79*[inhibitor] | 88 | 1 | -8 | 5 | 104 | 5 | 102
COc1cc(S(=O)(=O)N2CCCN(C)CC2)ccc1NC(C)=O | 101 | 104 | / | 5 | / | / | / | /
CCOC(=O)C(NCc1ccco1)(NC(=O)c1ccccc1)C(F)(F)F (configuration not stated) | 133* | 130 | 0 | 5 | 1 | 108 | 4 | 106
C#CCOCCOCCOCCNc1nc(N2CCN(C(=O)[C@H](CCCCN)n3cc([C@@H](N)CC(C)C)nn3)CC2)nc(N2CCN(C(=O)[C@H](Cc3cc4ccccc4[nH]3)n3cc([C@@H](N)Cc4ccc(O)cc4)nn3)CC2)n1 | 113 | 187* | 0 | 60* | 2 | 232* | 89* | 110
Cc1nc2ccc(S(=O)(=O)NCC(=O)Nc3ccc(F)cc3)cc2s1 | 100 | 101 | / | -1 | / | / | / | /
Cc1nc([N+](=O)[O-])c(Br)n1CC(=O)c1ccc(Br)cc1 | 133* | 126 | 1 | 6 | 3 | 93 | -12 | 95
CN(C(=S)NC(=O)c1ccccc1)C1CCCCC1 | 99 | 99 | / | 4 | / | / | / | /

Screening data: PubChem, NMMLSC
